Reference: ChEMBL document CHEMBL1123874, “Polychlorinated biphenyls and related compound interactions with specific binding sites for thyroxine in rat liver nuclear extracts” (J Med Chem, 1987)

Experiments:
Rattus norvegicus [1] = species on record: Rattus norvegicus; experiment: Number of T4 binding sites in rat liver from TCDD treated rats; type: functional
Summary of the method: (§1)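 Male Sprague–Dawley rats (200–250 g), five per group, gavaged with TCDD (0, 12, 25, 37 or 50 µg/kg) in corn oil at 0.1 mL/kg; controls got corn oil. Livers were taken after 9 days and pooled per group. Nuclear extract (10 µg protein, buffer B, pH 7.6) was incubated 2 h at 25 °C with 0.1–2.4 nM [125I]T4. Bound ligand was isolated on Sephadex G-25, specific binding taken as total minus excess-T4, Scatchard analysis, duplicates.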

Rattus norvegicus [2] = experiment: Number of T4 binding sites in rat liver from TCDD treated rats at a dose of 12 ug/Kg; type: functional; summary of the method: as §1
Rattus norvegicus [3] = experiment: Number of T4 binding sites in rat liver from TCDD treated rats at a dose of 25 ug/Kg; type: functional; summary of the method: as §1
Rattus norvegicus [4] = experiment: Number of T4 binding sites in rat liver from TCDD treated rats at a dose of 37 ug/Kg; type: functional; summary of the method: as §1
Rattus norvegicus [5] = experiment: Number of T4 binding sites in rat liver from TCDD treated rats at a dose of 50 ug/Kg; type: functional; summary of the method: as §1
Rattus norvegicus [6] = species on record: Rattus norvegicus; experiment: Body weight (after treatment) was determined; type: functional
Summary of the method: (§2)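 Male Sprague–Dawley rats (200–250 g, 6 weeks old), in groups of five, were dosed by gavage with TCDD at 0, 12, 25, 37 or 50 µg/kg body weight in corn oil (0.1 mL/kg). Controls received corn oil alone. Animals were killed by CO2 9 days after dosing.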

Rattus norvegicus [7] = experiment: Body weight was determined in TCDD-treated rat at a dose of 12 ug/Kg; type: functional; summary of the method: as §2
Rattus norvegicus [8] = experiment: Body weight was determined in TCDD-treated rats at a dose of 25 ug/Kg; type: functional; summary of the method: as §2
Rattus norvegicus [9] = experiment: Body weight was determined in TCDD-treated rats at a dose of 37 ug/Kg; type: functional; summary of the method: as §2
Rattus norvegicus [10] = experiment: Body weight was determined in TCDD-treated rats at a dose of 50 ug/Kg; type: functional; summary of the method: as §2
Rattus norvegicus [11] = experiment: Liver weight was determined in TCDD-treated rat at a dose of 12 ug/Kg; type: functional; summary of the method: as §2
Rattus norvegicus [12] = experiment: Liver weight was determined in TCDD-treated rats at a dose of 25 ug/Kg; type: functional; summary of the method: as §2
Rattus norvegicus [13] = experiment: Liver weight was determined in TCDD-treated rats at a dose of 37 ug/Kg; type: functional; summary of the method: as §2
Rattus norvegicus [14] = experiment: Liver weight was determined in TCDD-treated rats at a dose of 50 ug/Kg; type: functional; summary of the method: as §2
Rattus norvegicus [15] = species on record: Rattus norvegicus; experiment: Liver weight was determined in rats; type: functional; summary of the method: as §2
Rattus norvegicus [16] = experiment: Serum T4 level was determined in TCDD-treated rat at a dose of 12 ug/Kg; type: functional, organism-based; summary of the method: as §2
Rattus norvegicus [17] = experiment: Serum T4 level was determined in TCDD-treated rat at a dose of 25 ug/Kg; type: functional, organism-based; summary of the method: as §2
Rattus norvegicus [18] = experiment: Serum T4 level was determined in TCDD-treated rat at a dose of 37 ug/kg; type: functional, organism-based; summary of the method: as §2
Rattus norvegicus [19] = experiment: Serum T4 level was determined in TCDD-treated rat at a dose of 50 ug/Kg; type: functional, organism-based; summary of the method: as §2
Rattus norvegicus [20] = species on record: Rattus norvegicus; experiment: Serum T4 level was determined in rats; type: functional, organism-based; summary of the method: as §2
[21] = Binding affinity of [125I]T4 to rat liver nuclear extract (CONTROL); summary of the method: as §1
[22] = Binding affinity of [125I]T4 to rat liver nuclear extract at a dose of 12 ug/Kg; summary of the method: as §1
[23] = Binding affinity of [125I]T4 to rat liver nuclear extract at a dose of 25 ug/Kg; summary of the method: as §1
[24] = Binding affinity of [125I]-T4 to rat liver nuclear extract at a dose of 37 ug/Kg; summary of the method: as §1
[25] = Binding affinity of [125I]T4 to rat liver nuclear extract at a dose of 50 ug/Kg; summary of the method: as §1

Clc1cc2c(cc1Cl)Oc1cc(Cl)c(Cl)cc1O2 [2,3,7,8-TETRACHLORODIBENZO-P-DIOXIN]
Activity (Rattus norvegicus [1]): <3.24 nM/mg
Activity (Rattus norvegicus [2]): <4.06 nM/mg
Activity (Rattus norvegicus [3]): <4.12 nM/mg
Activity (Rattus norvegicus [4]): <8.71 nM/mg
Activity (Rattus norvegicus [5]): <6.65 nM/mg
Weight (Rattus norvegicus [6]): 302 g
Weight (Rattus norvegicus [7]): 293 g
Weight (Rattus norvegicus [8]): <273 g
Weight (Rattus norvegicus [9]): <274 g
Weight (Rattus norvegicus [10]): <271 g
Weight (Rattus norvegicus [11]): <18.9 g
Weight (Rattus norvegicus [12]): <18.3 g
Weight (Rattus norvegicus [13]): <19.3 g
Weight (Rattus norvegicus [14]): <19.9 g
Weight (Rattus norvegicus [15]): 15.1 g
Serum T4 (Rattus norvegicus [16]): < 5.6 µg/dL
Serum T4 (Rattus norvegicus [17]): < 4.4 µg/dL
Serum T4 (Rattus norvegicus [18]): < 4.1 µg/dL
Serum T4 (Rattus norvegicus [19]): < 4.2 µg/dL
Serum T4 (Rattus norvegicus [20]): 7.6 µg/dL
Kd [21]: 0.7 nM
Kd [22]: 0.48 nM
Kd [23]: 0.56 nM
Kd [24]: 0.69 nM
Kd [25]: 0.72 nM
